PERK inhibitor = block of dimerizer-induced PERK translation repression, primary screen, PERK inhibitor project, CHO PERK-DD cells, SEAP luminescence, HTS; Eukaryotic translation initiation factor 2-alpha kinase 3 (Homo sapiens), Q9NZJ5; CHO PERK-DD fusion, SEAP luminescence translation reporter; 220,000 compounds, 0.17% hits; inhibition, % at 5.6 µM; AID 1416, 2008;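 active = inhibition above the mean inhibition of all tested compounds plus 3 SD, set separately per screening campaign, cut at about 2.9% in these data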;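 note: PERK kinase domain activated by AP20187 dimerizer at 100 nM; 0% = DMSO with dimerizer and 100% = rapamycin at 8.4 µM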
Rad51 HR inh = human RAD51 strand exchange inhibitors, primary screen, biochemical, fluorescence. inhibition, % at 10 µM. 200,000 compounds, 0.085% hits. AID 1385, 2008. DNA repair protein RAD51 homolog 1 (Homo sapiens), Q06609. hRad51 DNA strand exchange, fluorescence dequenching;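 active = inhibition above 40% at the single screening dose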;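 note: 0% = DMSO control wells and 100% = blanks with heterologous ssDNA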
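Material: human Rad51–ssDNA filaments; Probe or stimulus: labelled 47-mer dsDNA for strand exchange; Doses: single 10 µM dose; Incubation: 37 °C 15-min filament assembly, 30-min compound preincubation, 15-min exchange; Technique: FRET fluorescence dequenching, excitation 485 nm, emission 520 nm; Measure: Fluorescence-based percent inhibition, control- and blank-normalised; Benchmarks: plate control and blank wells.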
Mdm2 ligase inh = MDM2-luciferase reporter signal enhancers, primary screen, MDM2 E3 ligase inhibitor project, cell-based, luminescence, 1536-well; E3 ubiquitin-protein ligase Mdm2 (Homo sapiens), Q00987; cell-based MDM2 ubiquitination luciferase reporter, 2 h; 0 = plate control, 100 = twice control, blank-subtracted; signal enhancement, % at 5 µM; 210,000 compounds, 0.11% hits; AID 1230, 2008;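 active = signal enhancement of 30% or more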;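 note: luminescence tracks abundance of the self-degrading MDM2-luciferase fusion protein; higher signal means inhibition of MDM2 E3 ligase activity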
Target sequence (Q00987 whole entry, looked up, the tested form may be a part): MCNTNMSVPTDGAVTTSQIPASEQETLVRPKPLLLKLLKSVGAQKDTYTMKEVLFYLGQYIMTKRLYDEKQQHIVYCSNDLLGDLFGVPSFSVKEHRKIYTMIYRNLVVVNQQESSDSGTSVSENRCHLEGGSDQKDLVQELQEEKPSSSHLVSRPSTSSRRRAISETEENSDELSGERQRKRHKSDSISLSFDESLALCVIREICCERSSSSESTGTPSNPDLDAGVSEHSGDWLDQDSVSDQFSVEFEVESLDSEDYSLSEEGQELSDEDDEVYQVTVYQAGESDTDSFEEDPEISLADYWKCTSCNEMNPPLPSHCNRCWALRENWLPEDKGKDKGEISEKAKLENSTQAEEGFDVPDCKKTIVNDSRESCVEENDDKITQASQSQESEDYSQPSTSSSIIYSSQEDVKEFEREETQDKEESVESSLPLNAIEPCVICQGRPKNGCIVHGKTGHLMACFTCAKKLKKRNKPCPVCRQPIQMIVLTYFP
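Assay system: stable mammalian line carrying autodegrading MDM2–luciferase fusion reporter; Input: 2000 cells in each well; Compound dosing: single-point 5 µM; Schedule: 2 h compound exposure at 37 °C; Signal: SteadyLite luciferase luminescence after 15 min room-temperature reagent incubation; Evaluation: % luminescence enhancement versus blank-corrected plate control mean; Benchmarks: plate controls and plate blanks.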
H9c2 TAG inh = inhibitors of triacylglycerol accumulation, primary screen, cell-based, uHTS, fluorescence, H9c2; H9c2 cells, Nile Red lipid (TAG) fluorescence; cells loaded with 200 µM oleic acid; 230,000 compounds, 0.66% hits; inhibition, % at 12.5 µM;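 active = pattern-corrected inhibition of lipid staining of at least 50% with the nuclear-stain viability signal not falling by more than 50%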;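 note: 0% = DMSO wells and 100% = triacsin C control wells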
Hck-Nef inh = inhibitors of Nef-activated human Hck kinase, primary screen, biochemical, Z-Lyte FRET, 384-well, Hck-YEEI. inhibition, % at 20 µM. 220,000 compounds, 0.68% hits. Recombinant Hck-YEEI plus Nef, Z-Lyte FRET kinase assay. Tyrosine-protein kinase HCK (Homo sapiens), P08631;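 active = Hck-Nef kinase inhibition above about 50%, limit read from the data; inactive = inhibition below that limit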;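 note: 0% = DMSO with Hck plus Nef and 100% = Hck alone without Nef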
PKD1 kinase inh = inhibitors of human PKD1 kinase, biochemical, fluorescence polarization. AID 797, 2007. inhibition, % (concentration not given with the values). PKD1 kinase fluorescence polarization assay. 200,000 compounds, 0.056% hits. Serine/threonine-protein kinase D1 (Homo sapiens), Q15139; in the data active = inhibition above about 50%
The depositor's hits bear a star; . = not tested or not shown. Sampled rows, rich in hits. Any-hit rate of the full collection: about 1.3%.

SMILES	PERK inhibitor	Rad51 HR inh	Mdm2 ligase inh	H9c2 TAG inh	Hck-Nef inh	PKD1 kinase inh
COc1ccc(CNC(=O)c2ccc(=O)oc2)cc1OC	1	-5	-9	4	57*	-11
C=CCn1c(=N)c(C(=O)NCCCOC)cc2c(=O)n3cccc(C)c3nc21	-1	-6	-21	14	200*	-8
COc1ccc(/C=C2/SC(=S)N(c3ccc(S(=O)(=O)Nc4nccs4)cc3)C2=O)cc1	-1	16	-13	-8	59*	.
Cc1cc(C)nc(S/C=C/C(=O)c2ccccc2F)n1	0	8	39*	75*	-18	.
CCOc1ccc(/C=C2\SC(=O)N(c3ccc(O)cc3)C2=O)cc1OC	0	14	-5	.	10	.
COc1ccc(C(=O)NC(=S)N2CCOCC2)cc1Br	.	.	.	-13	.	.
O=C(Nc1ccc(-c2csnn2)cc1)C1CC1	-1	-5	83*	-17	-3	.
COc1cc2c(cc1NC(=O)Nc1ccc(C)cc1)oc1ccccc12	1	-4	-5	26	9	6
O=C(c1ncc[nH]1)c1cccs1	1	2	-10	-6	-2	.
O=Nc1ccc(NOC(=O)c2ccccc2)cc1	1	9	-18	.	8	7
O=C1C(Cc2ccc(O)cc2)NC(=S)N1c1ccccc1 (stereo unspecified)	3.0*	.	-25	.	1	-8
CCC(=NCCc1c(C)[nH]c2ccccc12)C1=C(O)CC(c2ccccc2)CC1=O (stereo unspecified)	1	-3	1	.	1	-9
COc1ccc(C2=NOC(C(=O)NCc3ccco3)C2)cc1 (stereo unspecified)	1	4	-2	.	8	3
COc1ccc(C(N)c2csc(Nc3ccc(S(C)(=O)=O)cc3)n2)cc1 (stereo unspecified)	.	.	.	22	.	.
COc1ccccc1-c1cc(C(F)(F)F)nc(S(=O)(=O)CCCC(=O)Nc2cccnc2Cl)n1	1	3	43*	86	32	-7
CCN1CC(=O)Nc2cc(S(=O)(=O)N3CCOCC3)ccc21	3.7*	-4	-22	-22	22	-3
COc1cc(CCCN2CCNC[C@H]2Cc2ccc(O)cc2)cc(OC)c1OC	.	.	.	-9	.	.
O=C(Cn1nnc(-c2cccs2)n1)NCc1ccco1	2.9*	-4	-57	8	-5	1
COc1cc(C(=O)NC2CCN(C)CC2)ccc1Nc1ncc2c(n1)N(C1CCCC1)CCC(=O)N2C(C)C	.	.	.	58*	.	.
Cc1[nH]c2ccccc2c(=O)c1CN1CCCCC1	1	-4	-10	8	0	2
Cc1cc2c(NC(=O)CC(C)(C)CC(=O)O)cccc2nn1	1	12	-10	5	17	.
CCNC(=O)c1cc2c(=O)n3cccc(C)c3nc2n(CCc2ccccc2)c1=N	0	6	-22	41	98*	4
O=c1c(N=Nc2ccc(O)cc2)c(-c2ccccc2)[nH]n1-c1ccc([N+](=O)[O-])cc1	0	.	-9	88*	27	-4
O=C(CCCCC(=O)NN=Cc1ccccc1O)NN=Cc1ccccc1O	.	.	.	3	.	.
CC(C)=C1SC(N2CCN(c3cccc(C(F)(F)F)c3)CC2)=NC1=O	0	-1	30*	21	1	-1
COc1ccc2c(c1)/C(=C\c1cccc(/C=C3/C(=O)Nc4ccc(OC)cc43)n1)C(=O)N2	.	.	.	96	.	.
